# What was measured:
# Assay type in all cases: functional
# [1] = Antioxidant activity assessed as nitric oxide radical scavenging activity after 150 mins
# Summary of the method: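 10 mM sodium nitroprusside (4 mL), PBS pH 7.4 (1 mL) and sample or ascorbic acid in DMSO (1 mL, 12.5–100 µg/mL), incubated 150 min at 25 °C. Nitrite detected with sulphanilic acid (5 min) then naphthylethylenediamine (30 min, diffused light). Read at […]. Triplicate. % inhibition = [1 − (Vt/Vc)] × 100. IC50 derived from it.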
# [2] = Antioxidant activity assessed as hydrogen peroxide scavenging activity after 10 mins
# Summary of the method: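 H2O2 (20 mM) in PBS pH 7.4. 1 mL of sample or ascorbic acid in methanol (12.5–100 µg/mL) added to 2 mL H2O2 solution. A230 read after 10 min. % inhibition = [1 − (Vt/Vc)] × 100. Triplicate, averaged. IC50 derived from % inhibition across concentrations.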
# [3] = Antioxidant activity assessed as inhibition of lipid peroxidation using egg lecithin liposomes incubated for 1 hr
# Summary of the method: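 Egg lecithin (3 mg/mL, phosphate buffer pH 7.4) sonicated 10 min to form liposomes. Sample or ascorbic acid (12.5–100 µg/mL) added. Peroxidation induced with FeCl3 and L-ascorbic acid, 1 h at 37 °C. Stopped with HCl/TCA/TBA/BHA, boiled 15 min, centrifuged, supernatant read at 532 nm. Triplicate. % inhibition vs control. IC50 derived.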
# [4] = Antioxidant activity assessed as potassium ferricyanide ion reducing power after 20 mins
# Summary of the method: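 Oyaizu method. Samples or ascorbic acid in DMF (12.5–100 µg/mL) mixed with 0.2 M phosphate buffer pH 6.6 and 1% potassium ferricyanide, 20 min at 50 °C. 10% TCA added, centrifuged. Supernatant mixed with water and 0.1% FeCl3, read at 700 nm. % = [(Vt/Vc) − 1] × 100. IC50 derived.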
# [5] = Antiinflammatory activity assessed as inhibition of albumin denaturation at 100 ug/ml by UV-visible spectrophotometry
# Summary of the method: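 Compounds dissolved in minimal DMF, diluted in PBS pH 7.4 (final DMF <2.5%). 1 mL test solution (100 µg/mL) plus 1 mL 1% albumin in PBS, 15 min at 27 ± 1 °C, then heated 10 min at 60 ± 1 °C. After cooling, turbidity read at 660 nm. % inhibition = [(Vt/Vc) − 1] × 100 against a no-drug control. Triplicate, averaged. Diclofenac standard.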
# Metaphire posthuma [6] = test: Anthelmintic activity against Pheretima posthuma assessed as time taken for complete parasite paralysis at 0.1% w/v
# Summary of the method: (§1)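 Earthworms (Pheretima posthuma) exposed to test solutions at 0.1, 0.2 and 0.5% w/v; time in minutes to complete paralysis (worms motionless) recorded. Albendazole as standard. Mean of three determinations ± S.D.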
# Metaphire posthuma [7] = test: Anthelmintic activity against Pheretima posthuma assessed as time taken for complete parasite paralysis at 0.2% w/v; summary of the method: as §1
# Metaphire posthuma [8] = test: Anthelmintic activity against Pheretima posthuma assessed as time taken for complete parasite paralysis at 0.5% w/v; summary of the method: as §1
# Metaphire posthuma [9] = test: Anthelmintic activity against Pheretima posthuma assessed as time taken for parasite death at 0.1% w/v
# Summary of the method: (§2)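 Earthworms (Pheretima posthuma, spelled Perituma posthuma in text) exposed to test compounds at 0.1, 0.2 and 0.5% w/v. Albendazole served as standard, with an untreated control. Paralysis was recorded as the time until worms became motionless, then time to death was recorded, in minutes. Each value is the mean of three determinations with S.D.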
# Metaphire posthuma [10] = test: Anthelmintic activity against Pheretima posthuma assessed as time taken for parasite death at 0.2% w/v; summary of the method: as §2
# Metaphire posthuma [11] = test: Anthelmintic activity against Pheretima posthuma assessed as time taken for parasite death at 0.5% w/v; summary of the method: as §2
# Pseudomonas aeruginosa [12] = test: Antimicrobial activity against Pseudomonas aeruginosa at 25 ug/ml by agar plate diffusion technique; settings: read-out: IZ
# Summary of the method: (§3)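 Agar plate diffusion against E. coli, P. aeruginosa, S. aureus and B. subtilis, with compounds at 25, 50 and 100 µg/mL. Streptomycin as standard.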
# Pseudomonas aeruginosa [13] = test: Antimicrobial activity against Pseudomonas aeruginosa at 50 ug/ml by agar plate diffusion technique; settings: read-out: IZ; summary of the method: as §3
# Pseudomonas aeruginosa [14] = test: Antimicrobial activity against Pseudomonas aeruginosa at 100 ug/ml by agar plate diffusion technique; settings: read-out: IZ; summary of the method: as §3
# Bacillus subtilis [15] = test: Antimicrobial activity against Bacillus subtilis at 25 ug/ml by agar plate diffusion technique; settings: read-out: IZ; summary of the method: as §3
# Bacillus subtilis [16] = test: Antimicrobial activity against Bacillus subtilis at 50 ug/ml by agar plate diffusion technique; settings: read-out: IZ; summary of the method: as §3
# Bacillus subtilis [17] = test: Antimicrobial activity against Bacillus subtilis at 100 ug/ml by agar plate diffusion technique; settings: read-out: IZ; summary of the method: as §3
# Candida albicans [18] = test: Antimicrobial activity against Candida albicans at 25 ug/ml by paper disc method; settings: read-out: IZ
# Summary of the method: (§4)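 Paper disc method against A. niger and C. albicans, with compounds at 25, 50 and 100 µg/mL. Amphotericin-B as standard.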
# Candida albicans [19] = test: Antimicrobial activity against Candida albicans at 50 ug/ml by paper disc method; settings: read-out: IZ; summary of the method: as §4
# Candida albicans [20] = test: Antimicrobial activity against Candida albicans at 100 ug/ml by paper disc method; settings: read-out: IZ; summary of the method: as §4
# Aspergillus niger [21] = test: Antimicrobial activity against Aspergillus niger at 25 ug/ml by paper disc method; settings: read-out: IZ; summary of the method: as §4
# Aspergillus niger [22] = test: Antimicrobial activity against Aspergillus niger at 50 ug/ml by paper disc method; settings: read-out: IZ; summary of the method: as §4
# Aspergillus niger [23] = test: Antimicrobial activity against Aspergillus niger at 100 ug/ml by paper disc method; settings: read-out: IZ; summary of the method: as §4
# Staphylococcus aureus [24] = test: Antimicrobial activity against Staphylococcus aureus at 25 ug/ml by agar plate diffusion technique; settings: read-out: IZ; summary of the method: as §3
# Staphylococcus aureus [25] = test: Antimicrobial activity against Staphylococcus aureus at 50 ug/ml by agar plate diffusion technique; settings: read-out: IZ; summary of the method: as §3
# Staphylococcus aureus [26] = test: Antimicrobial activity against Staphylococcus aureus at 100 ug/ml by agar plate diffusion technique; settings: read-out: IZ; summary of the method: as §3
Structure (SMILES),IC50 [1] [µg/mL],IC50 [2] [µg/mL],IC50 [3] [µg/mL],IC50 [4] [µg/mL],inhibition [5] [%],Time (Metaphire posthuma [6]) [min],Time (Metaphire posthuma [7]) [min],Time (Metaphire posthuma [8]) [min],Time (Metaphire posthuma [9]) [min],Time (Metaphire posthuma [10]) [min],Time (Metaphire posthuma [11]) [min],zone of inhibition at 25 µg/mL (Bacillus subtilis [15]) [mm],zone of inhibition at 50 µg/mL (Bacillus subtilis [16]) [mm],zone of inhibition at 100 µg/mL (Bacillus subtilis [17]) [mm],zone of inhibition at 25 µg/mL (Candida albicans [18]) [mm],zone of inhibition at 50 µg/mL (Candida albicans [19]) [mm],zone of inhibition at 100 µg/mL (Candida albicans [20]) [mm],zone of inhibition at 25 µg/mL (Aspergillus niger [21]) [mm],zone of inhibition at 50 µg/mL (Aspergillus niger [22]) [mm],zone of inhibition at 100 µg/mL (Aspergillus niger [23]) [mm],other results
COc1cccc(-c2nc(SC)n(C)c(=O)c2C#N)c1OC,67,43,48,54,38.2,75.54,57.18,41.47,83.02,60.44,56.08,10.4,14.4,20.3,10.5,13,19.5,9.25,12,19.7,zone of inhibition at 25 µg/mL (Pseudomonas aeruginosa [12]): 5.86 mm; zone of inhibition at 50 µg/mL (Pseudomonas aeruginosa [13]): 8.25 mm; zone of inhibition at 100 µg/mL (Pseudomonas aeruginosa [14]): 9.93 mm
O=C1O[C@H]([C@@H](O)CO)C(O)=C1O [ASCORBIC ACID],47,33,26,31,–,–,–,–,–,–,–,–,–,–,–,–,–,–,–,–,–
C[C@@H]1[C@H](O)[C@@H](C)/C=C/C=C/C=C/C=C/C=C/C=C/C=C/[C@H](O[C@@H]2O[C@H](C)[C@@H](O)[C@H](N)[C@@H]2O)C[C@@H]2O[C@](O)(C[C@@H](O)C[C@@H](O)[C@H](O)CC[C@@H](O)C[C@@H](O)CC(=O)O[C@H]1C)C[C@H](O)[C@H]2C(=O)O [AMPHOTERICIN B],–,–,–,–,–,–,–,–,–,–,–,–,–,–,12.9,15.3,23.1,14.9,17.1,26.1,–
Cn1c(NN)nc(-c2cccs2)c(C#N)c1=O,63,53,68,61,36.4,32.35,29.13,26.13,58.24,44.42,40.3,9.27,10.1,15.4,10.7,13.8,15.9,10.2,12.8,15.9,zone of inhibition at 25 µg/mL (Staphylococcus aureus [24]): 9.12 mm; zone of inhibition at 50 µg/mL (Staphylococcus aureus [25]): 10.6 mm; zone of inhibition at 100 µg/mL (Staphylococcus aureus [26]): 13.4 mm
CCCSc1ccc2[nH]c(NC(=O)OC)nc2c1 [ALBENDAZOLE],–,–,–,–,–,50.38,35.58,30.57,60.36,55.25,53.34,–,–,–,–,–,–,–,–,–,–
